The test system of one assay is HeLa. As to the kind of experiment: Cytotoxicity in human HeLa cells assessed as reduction in cell viability incubated for 72 hrs by SRB assay. The assay is classed as functional, cell-based.
Details: not given
A digest of the protocol: (§1)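 SRB assay of cell viability in human cancer lines (HeLa, KB, A549, U87, HepG2) and normal dermal fibroblasts (HDF). IC50 values are […] of three independent experiments.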
(Sulforhodamine B stains cellular protein and so reports cell mass.)
`O=c1[nH]c(=O)n([C@H]2C[C@H](O)[C@@H](Cn3cc(CNc4ccn([C@@H]5O[C@H](CO)[C@@H](O)C5(F)F)c(=O)n4)nn3)O2)cc1F`: the IC50 (commonly the midpoint of a concentration-inhibition curve) was 78.9 µM.
The same measure, in the same setting: the value for `Nc1ccn([C@@H]2O[C@H](Cn3cc(COC(=O)Nc4ccn([C@@H]5O[C@H](CO)[C@@H](O)C5(F)F)c(=O)n4)nn3)[C@@H](O)C2(F)F)c(=O)n1` was 12.4 µM; that for `O=C(Nc1ccn([C@@H]2O[C@H](CO)[C@@H](O)C2(F)F)c(=O)n1)OCc1cn(C[C@H]2O[C@@H](n3ccc(NC(=O)OCc4ccccc4)nc3=O)C(F)(F)[C@@H]2O)nn1` was 1.98 µM; that for `Cc1cn([C@H]2C[C@H](O)[C@@H](Cn3cc(CNc4ccn([C@@H]5O[C@H](CO)[C@@H](O)C5(F)F)c(=O)n4)nn3)O2)c(=O)[nH]c1=O` was 129 µM.

The test system of a further assay is KB. Put plainly: Cytotoxicity in human KB cells assessed as reduction in cell viability incubated for 72 hrs by SRB assay. The class given is functional, cell-based.
Details: not given
A digest of the protocol:
as §1
As for `O=c1[nH]c(=O)n([C@H]2C[C@H](O)[C@@H](Cn3cc(CNc4ccn([C@@H]5O[C@H](CO)[C@@H](O)C5(F)F)c(=O)n4)nn3)O2)cc1F`, the IC50 is 81.5 µM.
Take `Nc1ccn([C@@H]2O[C@H](Cn3cc(COC(=O)Nc4ccn([C@@H]5O[C@H](CO)[C@@H](O)C5(F)F)c(=O)n4)nn3)[C@@H](O)C2(F)F)c(=O)n1`: the IC50 was found to be 11.3 µM.
Regarding `O=C(Nc1ccn([C@@H]2O[C@H](CO)[C@@H](O)C2(F)F)c(=O)n1)OCc1cn(C[C@H]2O[C@@H](n3ccc(NC(=O)OCc4ccccc4)nc3=O)C(F)(F)[C@@H]2O)nn1`, the IC50 was determined as 2.01 µM.
Regarding `Cc1cn([C@H]2C[C@H](O)[C@@H](Cn3cc(CNc4ccn([C@@H]5O[C@H](CO)[C@@H](O)C5(F)F)c(=O)n4)nn3)O2)c(=O)[nH]c1=O`, the concentration for half-maximal inhibition (IC50) amounted to 131 µM.

The test system of a further assay is A549. Put plainly: Cytotoxicity in human A549 cells assessed as reduction in cell viability incubated for 72 hrs by SRB assay. The note with it: A549, 72 h. The assay is classed as functional, cell-based. A digest of the protocol: as §1
As for `O=c1[nH]c(=O)n([C@H]2C[C@H](O)[C@@H](Cn3cc(CNc4ccn([C@@H]5O[C@H](CO)[C@@H](O)C5(F)F)c(=O)n4)nn3)O2)cc1F`, the IC50 is 79.3 µM.
As for `Nc1ccn([C@@H]2O[C@H](Cn3cc(COC(=O)Nc4ccn([C@@H]5O[C@H](CO)[C@@H](O)C5(F)F)c(=O)n4)nn3)[C@@H](O)C2(F)F)c(=O)n1`, the IC50 turned out to be 11.4 µM.
As to `O=C(Nc1ccn([C@@H]2O[C@H](CO)[C@@H](O)C2(F)F)c(=O)n1)OCc1cn(C[C@H]2O[C@@H](n3ccc(NC(=O)OCc4ccccc4)nc3=O)C(F)(F)[C@@H]2O)nn1`, the IC50 is 2.11 µM.
The same measure, in the same setting: under `Cc1cn([C@H]2C[C@H](O)[C@@H](Cn3cc(CNc4ccn([C@@H]5O[C@H](CO)[C@@H](O)C5(F)F)c(=O)n4)nn3)O2)c(=O)[nH]c1=O` stands 126 µM.

The subject of the next assay is U-87 MG. Put plainly: Cytotoxicity in human U87 cells assessed as reduction in cell viability incubated for 72 hrs by SRB assay.
Details: not given
The class given is functional, cell-based, U-87MG ATCC. A digest of the protocol:
as §1
For `O=c1[nH]c(=O)n([C@H]2C[C@H](O)[C@@H](Cn3cc(CNc4ccn([C@@H]5O[C@H](CO)[C@@H](O)C5(F)F)c(=O)n4)nn3)O2)cc1F`, the IC50 worked out at 80.3 µM.
On to `Nc1ccn([C@@H]2O[C@H](Cn3cc(COC(=O)Nc4ccn([C@@H]5O[C@H](CO)[C@@H](O)C5(F)F)c(=O)n4)nn3)[C@@H](O)C2(F)F)c(=O)n1`, for which the IC50 stood at 12.6 µM.
`O=C(Nc1ccn([C@@H]2O[C@H](CO)[C@@H](O)C2(F)F)c(=O)n1)OCc1cn(C[C@H]2O[C@@H](n3ccc(NC(=O)OCc4ccccc4)nc3=O)C(F)(F)[C@@H]2O)nn1`: the IC50 was 2.14 µM.
For the compound `Cc1cn([C@H]2C[C@H](O)[C@@H](Cn3cc(CNc4ccn([C@@H]5O[C@H](CO)[C@@H](O)C5(F)F)c(=O)n4)nn3)O2)c(=O)[nH]c1=O`, the IC50 stood at 128 µM.

A further assay concerns HepG2. As to the kind of experiment: Cytotoxicity in human HepG2 cells assessed as reduction in cell viability incubated for 72 hrs by SRB assay. The class given is functional, cell-based. The settings on record: HepG2, 72 h. A digest of the protocol: as §1
As to `O=c1[nH]c(=O)n([C@H]2C[C@H](O)[C@@H](Cn3cc(CNc4ccn([C@@H]5O[C@H](CO)[C@@H](O)C5(F)F)c(=O)n4)nn3)O2)cc1F`, the IC50 was found to be 78.9 µM.
Still for that read-out and setting: under `Nc1ccn([C@@H]2O[C@H](Cn3cc(COC(=O)Nc4ccn([C@@H]5O[C@H](CO)[C@@H](O)C5(F)F)c(=O)n4)nn3)[C@@H](O)C2(F)F)c(=O)n1` stands 10.8 µM.
Turning to `O=C(Nc1ccn([C@@H]2O[C@H](CO)[C@@H](O)C2(F)F)c(=O)n1)OCc1cn(C[C@H]2O[C@@H](n3ccc(NC(=O)OCc4ccccc4)nc3=O)C(F)(F)[C@@H]2O)nn1`, the IC50 turned out to be 2.21 µM.
On to `Cc1cn([C@H]2C[C@H](O)[C@@H](Cn3cc(CNc4ccn([C@@H]5O[C@H](CO)[C@@H](O)C5(F)F)c(=O)n4)nn3)O2)c(=O)[nH]c1=O`, for which the IC50 was 130 µM.

The test system of a further assay is NHDF. As to the kind of experiment: Cytotoxicity in human NHDF cells assessed as reduction in cell viability incubated for 72 hrs by SRB assay. The assay is classed as cell-based.
Details: not given
A digest of the protocol:
as §1
On to `O=c1[nH]c(=O)n([C@H]2C[C@H](O)[C@@H](Cn3cc(CNc4ccn([C@@H]5O[C@H](CO)[C@@H](O)C5(F)F)c(=O)n4)nn3)O2)cc1F`, for which the IC50 worked out at 106 µM.
As to `Nc1ccn([C@@H]2O[C@H](Cn3cc(COC(=O)Nc4ccn([C@@H]5O[C@H](CO)[C@@H](O)C5(F)F)c(=O)n4)nn3)[C@@H](O)C2(F)F)c(=O)n1`, the IC50 came out at 15.8 µM.
As for `O=C(Nc1ccn([C@@H]2O[C@H](CO)[C@@H](O)C2(F)F)c(=O)n1)OCc1cn(C[C@H]2O[C@@H](n3ccc(NC(=O)OCc4ccccc4)nc3=O)C(F)(F)[C@@H]2O)nn1`, the IC50 is 8.12 µM.
`Cc1cn([C@H]2C[C@H](O)[C@@H](Cn3cc(CNc4ccn([C@@H]5O[C@H](CO)[C@@H](O)C5(F)F)c(=O)n4)nn3)O2)c(=O)[nH]c1=O`: the IC50 was found to be 152 µM.

Test system in another assay: not listed separately
Put plainly: Selectivity index, ratio of IC50 for cytotoxicity in human NHDF cells to IC50 for cytotoxicity in human HeLa cells.
Details: not given
A digest of the protocol: (§2)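 Selectivity index is the IC50 in normal HDF fibroblasts divided by the IC50 in the given cancer line.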
As for `O=C(Nc1ccn([C@@H]2O[C@H](CO)[C@@H](O)C2(F)F)c(=O)n1)OCc1cn(C[C@H]2O[C@@H](n3ccc(NC(=O)OCc4ccccc4)nc3=O)C(F)(F)[C@@H]2O)nn1`, the “Ratio IC50” value came to 4.1.

Test system in the next assay: not listed separately
Put plainly: Selectivity index, ratio of IC50 for cytotoxicity in human NHDF cells to IC50 for cytotoxicity in human KB cells.
Details: not given
A digest of the protocol:
as §2
For the compound `O=C(Nc1ccn([C@@H]2O[C@H](CO)[C@@H](O)C2(F)F)c(=O)n1)OCc1cn(C[C@H]2O[C@@H](n3ccc(NC(=O)OCc4ccccc4)nc3=O)C(F)(F)[C@@H]2O)nn1`, the “Ratio IC50” value is listed as 4.04.

Test system in another assay: not listed separately
Put plainly: Selectivity index, ratio of IC50 for cytotoxicity in human NHDF cells to IC50 for cytotoxicity in human A549 cells.
Details: not given
A digest of the protocol: as §2
Consider `O=C(Nc1ccn([C@@H]2O[C@H](CO)[C@@H](O)C2(F)F)c(=O)n1)OCc1cn(C[C@H]2O[C@@H](n3ccc(NC(=O)OCc4ccccc4)nc3=O)C(F)(F)[C@@H]2O)nn1`, for which the “Ratio IC50” value was 3.85.

Test system in another assay: not listed separately
Put plainly: Selectivity index, ratio of IC50 for cytotoxicity in human NHDF cells to IC50 for cytotoxicity in human U87 cells.
Details: not given
A digest of the protocol: as §2
Take `O=C(Nc1ccn([C@@H]2O[C@H](CO)[C@@H](O)C2(F)F)c(=O)n1)OCc1cn(C[C@H]2O[C@@H](n3ccc(NC(=O)OCc4ccccc4)nc3=O)C(F)(F)[C@@H]2O)nn1`: the “Ratio IC50” value came to 3.79.

Test system in another assay: not listed separately
As to the kind of experiment: Selectivity index, ratio of IC50 for cytotoxicity in human NHDF cells to IC50 for cytotoxicity in human HepG2 cells.
Details: not given
A digest of the protocol: as §2
On to `O=C(Nc1ccn([C@@H]2O[C@H](CO)[C@@H](O)C2(F)F)c(=O)n1)OCc1cn(C[C@H]2O[C@@H](n3ccc(NC(=O)OCc4ccccc4)nc3=O)C(F)(F)[C@@H]2O)nn1`, for which the “Ratio IC50” value was 3.67.
